One series is filed under the species Homo sapiens. The experiment in a line: Selectivity index, ratio of IC50 for recombinant human MAOA expressed in insect cell microsomes to IC50 for recombinant human MAOB expressed in insect cell microsomes.
Series [1] deals with T1, Amine oxidase [flavin-containing] A (Homo sapiens, UniProt P21397).
T1 sequence (P21397 whole entry): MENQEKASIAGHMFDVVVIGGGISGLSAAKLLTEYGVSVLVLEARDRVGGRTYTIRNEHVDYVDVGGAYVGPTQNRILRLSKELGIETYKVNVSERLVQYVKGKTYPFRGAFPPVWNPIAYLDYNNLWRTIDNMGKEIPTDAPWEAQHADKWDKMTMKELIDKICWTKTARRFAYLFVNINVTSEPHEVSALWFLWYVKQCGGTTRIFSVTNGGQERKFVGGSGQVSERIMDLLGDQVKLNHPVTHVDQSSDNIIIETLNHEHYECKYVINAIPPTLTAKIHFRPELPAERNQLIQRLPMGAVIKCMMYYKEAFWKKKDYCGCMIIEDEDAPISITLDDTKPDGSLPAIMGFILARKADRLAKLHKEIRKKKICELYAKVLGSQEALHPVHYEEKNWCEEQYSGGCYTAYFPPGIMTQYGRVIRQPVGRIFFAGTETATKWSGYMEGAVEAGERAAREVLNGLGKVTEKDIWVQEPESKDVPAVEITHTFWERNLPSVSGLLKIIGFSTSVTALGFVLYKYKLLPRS
As to the kind of experiment: Inhibition of recombinant human MAOA expressed in insect cell microsomes using kynuramine as substrate preincubated with substrate for 30 mins followed by enzyme addition and measured after 20 mins by fluorescence spectrophotometry. In a few lines: (§1)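 Recombinant human enzyme; kynuramine as substrate for both isoforms. 4-Hydroxyquinoline product read by fluorescence spectrophotometry after alkalization. Rates measured without and with inhibitor at 0.0003–100 µM. IC50 estimated from sigmoidal plots of rate versus log inhibitor concentration. Reported as mean ± standard deviation of triplicate experiments.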

The target in series [2] is T2, Amine oxidase [flavin-containing] B (Homo sapiens, UniProt P27338).
T2 sequence (P27338 whole entry): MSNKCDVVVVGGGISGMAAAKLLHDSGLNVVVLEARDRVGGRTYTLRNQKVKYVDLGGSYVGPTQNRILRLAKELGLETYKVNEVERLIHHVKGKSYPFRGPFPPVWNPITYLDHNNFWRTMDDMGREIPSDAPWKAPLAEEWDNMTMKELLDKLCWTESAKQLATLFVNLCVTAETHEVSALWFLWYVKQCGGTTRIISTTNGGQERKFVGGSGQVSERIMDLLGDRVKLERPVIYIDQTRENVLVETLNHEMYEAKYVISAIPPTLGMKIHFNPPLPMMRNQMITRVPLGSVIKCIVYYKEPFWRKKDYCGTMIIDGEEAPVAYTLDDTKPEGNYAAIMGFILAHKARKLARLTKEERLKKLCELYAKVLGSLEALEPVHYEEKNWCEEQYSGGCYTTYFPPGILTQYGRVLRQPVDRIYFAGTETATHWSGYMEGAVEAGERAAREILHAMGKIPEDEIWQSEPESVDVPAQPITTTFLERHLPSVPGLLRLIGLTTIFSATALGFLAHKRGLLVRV
As to the kind of experiment: Inhibition of recombinant human MAOB expressed in insect cell microsomes using kynuramine as substrate preincubated with substrate for 30 mins followed by enzyme addition and measured after 20 mins by fluorescence spectrophotometry. The gist of the method:
as §1

The target of series [3] is T2, Amine oxidase [flavin-containing] B. As to the kind of experiment: Reversible inhibition of recombinant human MAO-B expressed in insect cell microsomes assessed as residual activity using kynuramine as substrate at 4 times IC50 concentration preincubated for 15 mins with subsequent dialysis for 24 hrs followed by substrate addition measured after 20 mins by fluorescence spectroscopy relative to control. In a few lines:
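Enzyme preincubated 15 min with inhibitor at 4 × IC50, then dialyzed 24 h. Samples then diluted twofold to 2 × IC50. Kynuramine added and reactions run 20 min. 4-Hydroxyquinoline quantified by fluorescence spectrophotometry. Controls: dialysis with no inhibitor (set as 100%) and dialysis with the irreversible inhibitor (R)-deprenyl.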

Series [4] shares this target. As to the kind of experiment: Inhibition of recombinant human MAO-B expressed in insect cell microsomes assessed as residual activity using kynuramine as substrate at 4 times IC50 concentration preincubated for 15 mins measured after 20 mins by fluorescence spectroscopy relative to control. The gist of the method:
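Enzyme mixed with inhibitor at 4 × IC50 and incubated 15 min, with no dialysis. Residual activity read with kynuramine by 4-hydroxyquinoline fluorescence and expressed against the dialyzed no-inhibitor control.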

The target is the same in series [5]. The experiment in a line: Competitive inhibition of human MAOB expressed in insect cell microsomes using varying levels of kynuramine as substrate measured after 20 mins by Lineweaver-burk plot analysis. In a few lines: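 Activity recorded at 8 kynuramine concentrations (15–250 µM). Runs done without inhibitor and with five inhibitor levels (¼, ½, ¾, 1 and 1¼ × IC50). Mode of inhibition assigned from Lineweaver-Burk plots.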

For series [6], the target named is T1, Amine oxidase [flavin-containing] A. As to the kind of experiment: Competitive inhibition of human MAOA using p-trifluoromethyl benzylamine as substrate preincubated with substrate for 5 mins followed by enzyme addition by fluorimetric horseradish peroxidase-Amplex Red-coupled assay.

In the case of `c1ncn(Cc2ccc(-c3noc(-c4ccc(C5=NCCN5)cc4)n3)cc2)n1`, the Ratio IC50 in the series filed under Homo sapiens worked out at 2.7. Also, the values for the IC50 in series [1] and in series [2] were 24.6 µM and 9.02 µM, respectively.
For the molecule `Cn1ncc2c(c1=O)Oc1ccccc1C1=NCCN12`, the half-inhibitory concentration (IC50) in series [1] and in series [2] was more than 100 µM throughout.
As to `N#Cc1ccc(C2=NCCN2c2cnccn2)cc1`, in the series listed under Homo sapiens, the Ratio IC50 is more than 5.8. For the same molecule, the IC50 in series [1] is more than 100 µM; in series [2] it was 17.2 µM.
For `N#Cc1cccc(C2=NCCN2)c1`, in the series listed under Homo sapiens, the Ratio IC50 came to 78. Further, the IC50 in series [1] stood at 147 µM; in series [2], 1.87 µM.
`CC(C)c1noc(-c2ccc(C3=NCCN3)cc2)n1`: the Ratio IC50 in the series listed under Homo sapiens came to 97. For the same molecule, the results for the IC50 in series [1] and in series [2] were 22.5 µM and 0.23 µM, respectively.
Regarding `Cc1ccc(-c2nc(-c3ccc(C4=NCCN4)cc3)no2)cc1`, the Ratio IC50 in the series filed under Homo sapiens turned out to be 32. Also, the Activity in series [3] came to 66%; in series [4], 36%. Further, affinity in series [5] was put at a Ki of 0.038 µM. The IC50 in series [1] was 2.31 µM; in series [2], 0.071 µM.
In the case of `c1ccc(OCc2noc(-c3ccc(C4=NCCN4)cc3)n2)cc1`, in the series listed under Homo sapiens, the Ratio IC50 is more than 10. In addition, the values for the IC50 in series [1] and in series [2] were more than 100 µM and 9.98 µM, respectively.
Take `c1csc(-c2noc(-c3ccc(C4=NCCN4)cc3)n2)c1`: the Ratio IC50 in the series filed under Homo sapiens came out at 1.7. For the same molecule, the results for the IC50 in series [1] and in series [2] were 1.57 µM and 0.89 µM, respectively.
In the case of `CC1CN=C(c2ccc(-c3noc(-c4ccc(Cl)c(Cl)c4)n3)cc2)N1` (centres undefined), the Ratio IC50 in the series filed under Homo sapiens is 91. The IC50 in series [1] was found to be 14.7 µM; in series [2], 0.16 µM.
In the case of `CCOc1ccc(-c2n[nH]cc2C2=NCCN2)cc1`, the half-inhibitory concentration (IC50) in series [1] and in series [2] was more than 100 µM throughout.
For the molecule `Clc1ccc(-c2noc(-c3ccc(C4=NCCN4)cc3)n2)cc1Cl`, the Ratio IC50 in the series filed under Homo sapiens is 92. Besides, the IC50 in series [1] was 1.11 µM; in series [2], 0.012 µM.
For `c1ccc(-n2cc(C3=NCCN3)c(-c3cccs3)n2)cc1`, in that order: more than 5.4, more than 100 µM and 18.4 µM.
On the same counts, the results for `FC(F)(F)c1cnc2c(c1)Oc1ccccc1C1=NCCN12` are less than 0.32, 32 µM and more than 100 µM.
`c1ccc2oc(C3=NCCN3)cc2c1` returned a Ki in series [6] of 17 µM.
For the molecule `N#Cc1ccc(C2=NCCN2c2ccc(C(F)(F)F)cn2)cc1`, the Ratio IC50 in the series filed under Homo sapiens is more than 2.4. Also, the IC50 is more than 100 µM in series [1] and 41.8 µM in series [2].
Regarding `COc1ccc(C2=NCCN2)cc1Cn1ccnc1C`, the IC50 in series [1] and in series [2] was more than 100 µM throughout.
In the case of `Cn1ccnc1SCc1ccc(-c2noc(-c3ccc(C4=NCCN4)cc3)n2)cc1`, in the series listed under Homo sapiens, the Ratio IC50 was 5.4. In addition, the figures for the IC50 in series [1] and in series [2] were 12.4 µM and 2.28 µM, respectively.
In the case of `c1cc(C2=NCCN2)cc(-c2noc(-c3cccs3)n2)c1`, the Ratio IC50 in the series listed under Homo sapiens stood at 83. In addition, the IC50 in series [1] is 88.3 µM; in series [2], 1.06 µM.
For `Clc1cccc(-c2noc(-c3ccc(C4=NCCN4)cc3)n2)c1`, in that order: 85, 5.47 µM and 0.064 µM.
For `c1cc(-c2noc(C3CC3)n2)ccc1C1=NCCN1`, in that order: 1.7, 7.37 µM and 4.28 µM.
On the same counts, the results for `Clc1cccc(-c2nc(-c3cccc(C4=NCCN4)c3)no2)c1` are 46, 1.39 µM and 0.03 µM.
Take `O=c1ccc(-c2ccccc2)nn1Cc1noc(-c2ccc(C3=NCCN3)cc2)n1`: in the series filed under Homo sapiens, the Ratio IC50 is more than 164. Besides, the IC50 was more than 100 µM in series [1] and 0.608 µM in series [2].
On the same counts, the results for `O=c1c2ccccc2cnn1Cc1noc(-c2ccc(C3=NCCN3)cc2)n1` are more than 79, more than 100 µM and 1.26 µM.
On the same counts, the results for `CC(C)(C)c1ccc(-c2noc(-c3ccc(C4=NCCN4)cc3)n2)cc1` are 1.8, 0.751 µM and 0.411 µM.
For the molecule `c1ccc2c(c1)Oc1nccnc1N1CCN=C21`, the IC50 in series [1] and in series [2] was more than 100 µM in each case.
For `Clc1ccccc1-c1noc(-c2ccc(C3=NCCN3)cc2)n1`, in the series filed under Homo sapiens, the Ratio IC50 was determined as 570. For the same molecule, the IC50 in series [1] turned out to be 17.1 µM; in series [2], 0.03 µM.
For `Cc1nc(-c2ccc(C3=NCCN3)cc2)no1`, in that order: 1, 41.1 µM and 39.7 µM.
For `c1ccc(-c2ccc(-c3noc(-c4ccc(C5=NCCN5)cc4)n3)cc2)cc1`, in that order: more than 2.1, more than 100 µM and 47.6 µM.
For `c1ccc(Oc2ccc(-c3noc(-c4ccc(C5=NCCN5)cc4)n3)cc2)cc1`, in that order: 2, 2.77 µM and 1.37 µM.
With `COc1ccc(-c2noc(-c3ccc(C4=NCCN4)cc3)n2)cc1OC`, in the series listed under Homo sapiens, the Ratio IC50 is more than 132. For the same molecule, the IC50 was more than 100 µM in series [1] and 0.756 µM in series [2].
As to `Cc1ccc(Cc2noc(-c3ccc(C4=NCCN4)cc3)n2)cc1`, the Ratio IC50 in the series filed under Homo sapiens was determined as 15. Moreover, the values for the IC50 in series [1] and in series [2] were 55.5 µM and 3.64 µM, respectively.
`Cc1nn(Cc2nc(-c3cccc(C4=NCCN4)c3)no2)c(=O)c2ccccc12`: in the series listed under Homo sapiens, the Ratio IC50 stood at 2.6. Further, the IC50 in series [1] came to 62.2 µM; in series [2], 23.9 µM.
For `Cc1ccc(-c2noc(-c3ccc(C4=NCC(C)N4)cc3)n2)s1` (centres undefined), in that order: 82, 24.7 µM and 0.3 µM.
`COc1cccc(-c2noc(-c3ccc(C4=NCCN4)cc3)n2)c1`: in the series listed under Homo sapiens, the Ratio IC50 came to 55. Further, the values for the IC50 in series [1] and in series [2] were 12 µM and 0.216 µM, respectively.

The IC50 is the concentration needed to halve the response being measured. The Ki is the dissociation constant of the complex between target and ligand, obtained from inhibition or displacement. Read a high Ki as lower affinity.

Source of the values: ChEMBL document CHEMBL4308880, “Novel monoamine oxidase inhibitors based on the privileged 2-imidazoline molecular framework” (Bioorg Med Chem Lett, 2019).
